Consider seven molecules from ChEMBL document CHEMBL1141377 (J Nat Prod, 2007).

pIC50: −log10 of the molar value. Active and inactive are the calls of the source. No cut-off for these calls is given here.

In one data set the target is 20S proteasome. Briefly: Inhibition of human 20S proteasome. Format: subcellular.
Data set [1] in a line: Stability in neutral pH after 24 hrs. To be noted: read-out: Stability. Format: physicochemical. The gist of the method:
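Compound solutions in 20% MeOH incubated in horse serum or water at pH 7 for 24 h. Recovery estimated by HPLC.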

Another data set has as its system NCI-H460. Put plainly: Cytotoxicity against human H460 cell line. It counts as functional, cell-based.
The next data set relates to MDA-MB-231. Briefly: Cytotoxicity against human MDA-MB-231 cell line. It counts as functional, cell-based.
Another data set relates to PBMC. Put plainly: Inhibition of LPS-induced TNFalpha production in human PBMC. It counts as functional, cell-based. The gist of the method:
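Human PBMC isolated from heparinized healthy-donor blood on 80% Percoll, washed twice in PBS, in RPMI1640 with 10% heat-inactivated FCS. Cells preincubated 1 h with compound or DMSO (final 0.1%), then stimulated with LPS (1 μg/mL). After overnight culture, supernatant TNF-α measured. IC50 reported.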

The subject of the next data set is HCT-116. Briefly: Cytotoxicity against human HCT116 cell line. It counts as cell-based.
The target of a further data set is Trypsin (Homo sapiens) (UniProt P07477+P07478+P35030). Put plainly: Inhibition of trypsin up to 100 uM. Format: protein assay.
For another data set, the species on record is Homo sapiens. Briefly: Inhibition of chymotrypsin up to 100 uM.
Data set [2] can be described thus: Stability in neutral pH after 48 hrs. It counts as physicochemical. To be noted: read-out: Stability.
The nature of data set [3]: Stability in alkaline pH after 48 hrs. It counts as physicochemical. Particulars: read-out: Stability.

For `CCCCCC[C@H]1C(=O)N[C@@]2([C@@H](O)[C@@H]3C=CCCC3)C(=O)O[C@@]12C` [CINNABARAMIDE A], the pIC50 (usually −log10 of the IC50, conventionally taken in molar units) was 9.00 against 20S proteasome, 6.00 in the data set with NCI-H460, 6.00 in the data set with MDA-MB-231 and 6.30 with PBMC. Besides, the remaining at 24 h in data set [1] came to 50%. In the data set with HCT-116, this molecule displayed an Activity of 10 nM. In addition, the result at Trypsin (Homo sapiens) and in the data set filed under Homo sapiens was inactive.

Molecule `CCCCCC(O)[C@H]1C(=O)N[C@@]2([C@@H](O)[C@@H]3C=CCCC3)C(=O)O[C@@]12C` (stereo partly specified) [CINNABARAMIDE B] had a pIC50 on 20S proteasome of 6.61. The remaining at 24 h in data set [1] came to 50%. The outcome at Trypsin (Homo sapiens) and in the data set filed under Homo sapiens was inactive.

On to `CCCCCC[C@H]1C(=O)N[C@@]2(C[C@@H]3C=CCCC3)C(=O)O[C@@]12C` [CINNABARAMIDE C], for which the pIC50 on 20S proteasome is 7.92. In addition, the remaining at 24 h in [1] worked out at 50%. The outcome at Trypsin (Homo sapiens) and in the data set listed under Homo sapiens was inactive.

As to `CCCCCC(O)[C@H]1C(=O)N[C@](C(=O)O)([C@@H](O)[C@@H]2C=CCCC2)[C@@]1(C)O` (stereo partly specified) [CINNABARAMIDE D], the pIC50 at 20S proteasome was 7.00. Moreover, the result on Trypsin (Homo sapiens) and in the data set listed under Homo sapiens was inactive.

In turn, `CCCCCC[C@H]1C(=O)N[C@](C(=O)O)([C@@H](O)[C@@H]2C=CCCC2)[C@@]1(C)O` [CINNABARAMIDE E] showed a pIC50 at 20S proteasome of 6.87. Besides, the outcome at Trypsin (Homo sapiens) and in the data set listed under Homo sapiens was inactive.

Take `CCCCCC[C@H]1C(=O)N[C@](C(=O)SC[C@H](NC(C)=O)C(=O)O)([C@@H](O)[C@@H]2C=CCCC2)[C@@]1(C)O` [CINNABARAMIDE F]: the pIC50 against 20S proteasome was 8.22. The remaining at 48 h in [2] was greater than 90%. Further, the result on Trypsin (Homo sapiens) and in the data set filed under Homo sapiens was inactive.

On 20S proteasome, `CCCCCC[C@H]1C(=O)N[C@](C(=O)SC[C@H](NC(C)=O)C(=O)OC)([C@@H](O)[C@@H]2C=CCCC2)[C@@]1(C)O` [CINNABARAMIDE G] showed a pIC50 of 9.22. Besides, the remaining at 48 h in data set [2] amounted to 90%; in data set [3] it was 45%. Besides, the outcome on Trypsin (Homo sapiens) and in the data set listed under Homo sapiens was inactive.
